The source of these data is ChEMBL document CHEMBL5329219, “α-Aminophosphonate inhibitors of metallo-β-lactamases NDM-1 and VIM-2” (RSC Med Chem, 2023).

Active and inactive are the calls of the source. The calls are words filed in the database; no cut-off is given here.

Broadly, the IC50 is the concentration needed to halve the response being measured.

The subject of one data set is HepG2. Kind of data set: Cytotoxicity against human HepG2 cells incubated for 24 hrs by resorufin based fluorescence assay. It is filed as toxicity, cell-based. The note with it: hepg2, 24 h. In short, it runs like this: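 HepG2 cells grown in DMEM with 10% FBS and 1% penicillin–streptomycin at 37 °C, 5% CO2, seeded for exponential growth. Two-fold serial dilutions of compound added at 0.3% v/v final DMSO for 24 h. PrestoBlue viability read as resorufin fluorescence (544/590 nm). Controls were untreated, DMSO-only and 1% SDS. EC50 from three independent experiments.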

Data set [1] addresses Metallo-beta-lactamase type 2 (Bacteria) (UniProt C7C422). Briefly: (§1) Inhibition of bacterial metallo-beta-lactamase NDM-1 preincubated for 5 mins followed by imipenem addition by spectrophotometer analysis. The method, boiled down: (§2)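 Purified NDM-1 (10 nM) in 50 mM HEPES pH 7.2 with 100 μM ZnCl2, 2.5% DMSO and 400 μg ml−1 BSA, preincubated with inhibitor (twelve concentrations, 0–800 μM) at 25 °C for 5 min. Reaction started with 100 μM imipenem and absorbance read at 300 nm. Triplicates; IC50 from initial velocities by log[inhibitor] vs. response fit.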

The target of data set [2] is Metallo-beta-lactamase type 2 (Bacteria, UniProt C7C422). The description is as §1. The method, boiled down:
as §2

The next data set has as its system Bacteria. Kind of data set: Inhibition of bacterial metallo-beta-lactamase VIM-2 preincubated for 5 mins followed by nitrocefin addition by spectrophotometer analysis. In short, it runs like this: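 Purified VIM-2 (0.1 nM) in 50 mM HEPES pH 7.2 with 100 μM ZnCl2, 2.5% DMSO and 400 μg ml−1 BSA, preincubated with inhibitor (twelve concentrations, 0–800 μM) at 25 °C for 5 min. Reaction started with 100 μM nitrocefin and absorbance read at 482 nm. Triplicates; IC50 from initial velocities by log[inhibitor] vs. response fit.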

Metallo-beta-lactamase type 2 (Bacteria), sequence (C7C422 whole entry): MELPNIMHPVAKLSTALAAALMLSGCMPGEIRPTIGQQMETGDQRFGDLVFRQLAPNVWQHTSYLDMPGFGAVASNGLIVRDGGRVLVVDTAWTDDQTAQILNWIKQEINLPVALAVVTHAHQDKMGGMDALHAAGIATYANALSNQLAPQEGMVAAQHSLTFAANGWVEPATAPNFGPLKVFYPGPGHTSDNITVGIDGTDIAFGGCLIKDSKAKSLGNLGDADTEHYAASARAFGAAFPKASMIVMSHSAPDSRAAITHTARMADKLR
Metallo-beta-lactamase type 2, sequence (C7C422 whole entry): as above

Regarding `Cl.O=C(NC(C1CCCCN1)P(=O)(O)O)c1scc2c1CCCC2` (stereo in doubt; form 1), the Activity entry with HepG2 is listed as “Non-Toxic”. The same measure, in the same setting: under `Cl.O=C(NC(C1CCCCN1)P(=O)(O)O)c1cc2ccccc2s1` (stereo not drawn) stands “Non-Toxic”. On to `O=C(NC(C1CCCCN1)P(=O)(O)O)c1csc2ccccc12` (stereo in doubt; form 1), for which the inhibition result in data set [1] is “inactive”. With `Cc1[nH]c(=S)sc1CC(=O)NC(C1CCCCN1)P(=O)(O)O` (stereo in doubt; form 1), in data set [1], the inhibition entry was “inactive”. `Cl.O=C(NC(C1CCCCN1)P(=O)(O)O)c1csc2c1CCCC2` (stereo not drawn): in data set [2], the IC50 came to 76 µM. Also, the inhibition result in data set [1] is “inactive”. Further, the Activity entry in the data set with HepG2 was “Non-Toxic”. In the case of `O=C(NC(C1CCCCN1)P(=O)(O)O)c1cc2c(s1)CCCC2` (stereo in doubt; form 1), the inhibition result in data set [1] was “inactive”. Still for that read-out and setting: under `O=C(NC(C1CCCCN1)P(=O)(O)O)c1scc2c1CCCC2` (stereo in doubt; form 2) stands “inactive”; under `O=C(NC(C1CCCCN1)P(=O)(O)O)c1cc2c(s1)CCCC2` (stereo in doubt; form 2), “inactive”. In the case of `Cl.O=C(Cc1cccs1)NC(C1CCCCN1)P(=O)(O)O` (stereo not drawn), the inhibition result with Bacteria is “inactive”. The Activity result in the data set on HepG2 is recorded as “Non-Toxic”. Take `Cl.O=C(NC(C1CCCCN1)P(=O)(O)O)c1ccsc1` (stereo not drawn): the Activity result with HepG2 is recorded as “Non-Toxic”. With `Cc1[nH]c(=S)sc1CC(=O)NC(C1CCCCN1)P(=O)(O)O` (stereo in doubt; form 2), the inhibition entry (in the data set with Bacteria; in data set [1]) was “inactive” in each case. The compound `Cl.O=C(Cc1cc2ccccc2s1)NC(C1CCCCN1)P(=O)(O)O` (stereo not drawn) had an IC50 in data set [2] of 22.4 µM. Further, the inhibition result in data set [1] is “inactive”. The Activity result in the data set on HepG2 was “Non-Toxic”.

In the case of `Cl.O=C(Cc1ccsc1)NC(C1CCCCN1)P(=O)(O)O` (stereo not drawn), in the data set on Bacteria, the inhibition entry was “inactive”. In addition, the Activity entry in the data set on HepG2 was “Non-Toxic”.

As for `Cl.O=C(NC(C1CCCCN1)P(=O)(O)O)c1csc2ccccc12` (stereo in doubt; form 1), the Activity result with HepG2 was “Non-Toxic”. Regarding `Cl.O=C(NC(C1CCCCN1)P(=O)(O)O)c1cc2c(s1)CCCC2` (stereo in doubt; form 1), in the data set with HepG2, the Activity entry is reported as “Non-Toxic”.

Take `O=C(NC(C1CCCCN1)P(=O)(O)O)c1csc2ccccc12` (stereo in doubt; form 2): in data set [1], the inhibition entry was “inactive”. Still for that read-out and setting: for `O=C(NC(C1CCCCN1)P(=O)(O)O)c1scc2c1CCCC2` (stereo in doubt; form 1) the value was “inactive”.

As to `Cl.O=C(Cc1csc2ccccc12)NC(C1CCCCN1)P(=O)(O)O` (stereo not drawn), in the data set on Bacteria, the inhibition result was “inactive”. Further, in the data set on HepG2, the Activity entry is recorded as “Non-Toxic”. Consider `Cc1[nH]c(=S)sc1CC(=O)NC(C1CCCCN1)P(=O)(O)O.Cl` (stereo in doubt; form 1), for which the Activity result with HepG2 was “Non-Toxic”. Still for that read-out and setting: for `Cl.O=C(NC(C1CCCCN1)P(=O)(O)O)c1cccs1` (stereo not drawn) the value was “Non-Toxic”.
